Here are results for eight molecules from PubChem BioAssay.

Assay [1] can be described thus: inhibitors of TNFa-induced NFkB p65 translocation, primary screen, imaging, HUVEC, MLSMR starter and 10KST1 sets (AID 438;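 active = inhibition above 20% together with a positive visual image hit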;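 note: compound added about 3h40 before a 20 min TNFalpha stimulation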;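 for inhibition: signal is the nuclear over cytoplasmic p65 intensity ratio per well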). The following applies: HUVEC TNFa-induced p65 nuclear translocation; cell count: measured here: nuclei count (cytotoxicity indicator), at 2.08 µM; inhibition: at 2 µM, stronger effect = higher value, 0% TNFa-plus-vehicle, 100% no-TNFa wells.
Assay [2] in a line: inhibitors of mutant huntingtin aggregation, primary screen, imaging, exon1htt(103Q)mCFP cells, high-content imaging (AID 483;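 active = visual image review flags a hit and inhibition of aggregation exceeds 20%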;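 note: compound exposure lasted 3 days before fixation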;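 for nuclei count: percent of the per-plate median nuclei count of sample wells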). The following applies: exon1htt(103Q)mCFP cell line, aggregate imaging, at 2 µM; inhibition of aggregation: stronger effect = higher value; nuclei count: measured here: cell count, toxicity.
Assay [3] can be described thus: inhibitors of E-selectin induction by TNFa, primary screen, imaging, HUVEC, immunofluorescence, MLSMR starter and 10KST1 sets (AID 487;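 active = visually confirmed hit in the image check and inhibition above 20%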;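 for inhibition: signal is fraction of cell area covered by stained E-selectin grains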;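 for nuclei count: 100% = median nuclei count of all wells on the same plate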). The following applies: HUVEC TNFalpha-induced E-selectin immunofluorescence imaging, at 2 µM; inhibition: stronger effect = higher value; nuclei count: measured here: cell number, toxicity.
Assay [4] concerns the target Voltage-gated potassium channel subunit beta-2 (Rattus norvegicus) (UniProt P62483). Kind of assay: KvBeta enzyme negative modulators, primary screen, biochemical, NADPH fluorescence (AID 622;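 active = fluorescence slope higher than the sample average by over 3 SD, cut at about -0.22 in these data, passing the limit was not always enough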;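 note: slope of raw intensity against log time taken from 70 to 1610 s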). Conditions: recombinant KvBeta, 4-cyanobenzaldehyde reduction, at 10 µM, stronger effect = higher value.
For assay [5] the target is unchanged. Kind of assay: KvBeta positive modulators, primary screen, biochemical, NADPH fluorescence (AID 623;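 active = NADPH fluorescence slope more negative than the mean of all samples by about 3 SD, 99.7% confidence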;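 note: fluorescence intensity change per second fitted from 20 to 320 s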). The following applies: Recombinant KvBeta, NADPH fluorescence decrease slope, 10 min; at 10 µM; stronger effect = lower value.
The target in assay [6] is Muscarinic acetylcholine receptor M4 (Homo sapiens) (UniProt P08173). The assay is described as follows: compounds altering M4/GIRK thallium flux, either direction, primary screen, M4 allosteric agonist project, cell-based, HEK293 M4/GIRK, BTC-AM (AID 625).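 Note: thallium influx through GIRK channels coupled to M4 in HEK293 cells with BTC-AM dye.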 The following applies: at 10 µM, actives lie on both sides. The method in brief: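 Assay system: HEK293 cells with M4 receptor and GIRK channels / Controls: carbachol and DMSO controls / Schedule: 1 h dye loading, 2 min kinetic read / Technique: kinetic fluorescence with BTC-AM dye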
Sequence of Muscarinic acetylcholine receptor M4 (Homo sapiens) (P08173 whole entry, looked up): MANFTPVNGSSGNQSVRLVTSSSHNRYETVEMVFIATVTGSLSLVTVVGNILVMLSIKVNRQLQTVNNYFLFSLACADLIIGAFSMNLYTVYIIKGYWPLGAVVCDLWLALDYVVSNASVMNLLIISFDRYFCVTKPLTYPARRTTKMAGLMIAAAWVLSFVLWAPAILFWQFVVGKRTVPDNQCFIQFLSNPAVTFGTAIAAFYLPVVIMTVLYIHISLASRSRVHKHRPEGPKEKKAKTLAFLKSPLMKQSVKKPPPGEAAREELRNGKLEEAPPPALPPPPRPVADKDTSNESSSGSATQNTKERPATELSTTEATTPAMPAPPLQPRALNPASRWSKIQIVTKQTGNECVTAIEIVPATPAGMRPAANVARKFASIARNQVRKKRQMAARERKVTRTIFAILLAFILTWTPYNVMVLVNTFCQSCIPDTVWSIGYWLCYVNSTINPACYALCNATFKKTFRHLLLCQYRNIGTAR

A short description of assay [7]: inhibitors of Sendai virus-induced IRF3 signaling, primary screen, TLR/RLR signaling modifier project, cell-based, Sendai virus stimulus, luciferase, 10K MLSCN set (AID 602276;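 active = inhibition at or above 50% at 10 µM; inactive = inhibition below 50%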;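 note: firefly luciferase from ISG56 promoter only with Renilla not read in this screen; 0% = Sendai virus plus DMSO and 100% = medium plus DMSO without virus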). Conditions: HEK293 RL24 IRF3 luciferase reporter, at 10 µM, stronger effect = higher value.
A short description of assay [8]: inhibitors of poly I:C-induced TLR3 signaling, primary screen, cell-based, poly I:C stimulus, luciferase, 10K MLSCN set (AID 602277;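 active = inhibition of the reporter signal at or above 50%; inactive = inhibition below 50%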). Conditions: HEK293-TLR3 RL24 IRF3 luciferase reporter, at 10 µM, stronger effect = higher value. A general note: Reporter assays use an easily measured gene product as a stand-in for the process of interest.

Molecules are shown by their SMILES. Active and inactive are the calls of the source.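 Rule for the calls, unless noted: active = fluorescence slope after compound addition differing from the mean of all tested samples at 99.7% confidence, mostly higher but some lower; inactive = the rest.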

Sequence of Voltage-gated potassium channel subunit beta-2 (Rattus norvegicus) (P62483 whole entry, looked up): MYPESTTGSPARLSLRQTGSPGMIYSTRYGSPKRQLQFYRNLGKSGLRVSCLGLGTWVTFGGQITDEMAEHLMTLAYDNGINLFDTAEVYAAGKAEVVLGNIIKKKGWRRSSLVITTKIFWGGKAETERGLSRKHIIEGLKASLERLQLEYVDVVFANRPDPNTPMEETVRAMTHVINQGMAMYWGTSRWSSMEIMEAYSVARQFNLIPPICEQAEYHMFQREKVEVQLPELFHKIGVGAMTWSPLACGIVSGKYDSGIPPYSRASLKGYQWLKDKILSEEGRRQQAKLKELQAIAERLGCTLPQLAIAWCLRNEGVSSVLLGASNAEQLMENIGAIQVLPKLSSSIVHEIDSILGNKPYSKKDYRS

`Cc1ccc(NC(=O)COc2nc(C)cs2)cc1`: in assay [1], the cell count turned out to be 400. Besides, the inhibition (as a rule, the drop in the measured response relative to a control, in per cent) in assay [1] was 4.5% (inactive); in assay [3], -48.8% (inactive); in assay [7], 6.37% (inactive); in assay [8], 9.54% (inactive). Further, the inhibition of aggregation in assay [2] was -3.7% (inactive). Also, the nuclei count in assay [2] worked out at 100%; in assay [3], 108%. Also, the fluorescence slope is -0.555 (inactive) in assay [4] and 0.00704 (inactive) in assay [6]. In addition, the NADPH fluorescence slope in assay [5] was -5e-05 (inactive).

Take `CN(C)c1ccc(/C=C/C(O)=C2/C(=O)N(C)C3(C)CC2c2ccccc2O3)cc1` (stereo not drawn): the cell count in assay [1] was found to be 356. Moreover, the inhibition was -0.4% (inactive) in assay [1], -68% (inactive) in assay [3], 1.4% (inactive) in assay [7] and 23.4% (inactive) in assay [8]. Besides, the inhibition of aggregation in assay [2] was -5.2% (inactive). Moreover, the results for the nuclei count in assay [2] and in assay [3] were 102% and 115%, respectively. Also, the fluorescence slope in assay [4] is -0.521 (inactive); in assay [6] it was 0.0126 (active). For the same molecule, the NADPH fluorescence slope in assay [5] is -2e-07 (inactive).

In the case of `c1ccc(CNc2ccc3c(c2)ncn3C2CCCCC2)nc1`, the cell count in assay [1] turned out to be 171. For the same molecule, the inhibition in assay [1] is -4.9% (inactive); in assay [3], -12.5% (inactive); in assay [7] it was -10.6% (inactive); in assay [8] it was -24.3% (inactive). In assay [2], the inhibition of aggregation was 20% (inactive). In addition, the figures for the nuclei count in assay [2] and in assay [3] were 78.3% and 97%, respectively. Besides, the fluorescence slope is -0.58 (inactive) in assay [4] and 0.00406 (inactive) in assay [6]. Also, the NADPH fluorescence slope in assay [5] is 4.2e-05 (inactive).

On to `CCS(=O)(=O)c1ccc(S(=O)(=O)CC)s1`, for which the cell count in assay [1] came out at 412. Also, the inhibition is -5.5% (inactive) in assay [1], 10.5% (inactive) in assay [3], 6.99% (inactive) in assay [7] and 17.4% (inactive) in assay [8]. Besides, the inhibition of aggregation in assay [2] is 25.8% (inactive). Besides, the nuclei count in assay [2] turned out to be 61.1%; in assay [3], 82.3%. The fluorescence slope is -0.584 (inactive) in assay [4] and 0.00846 (inactive) in assay [6]. For the same molecule, the NADPH fluorescence slope in assay [5] was -4.4e-05 (inactive).

Consider `COc1cccc(NC(=O)COc2ccccc2C(N)=O)c1`, for which the cell count in assay [1] came to 221. The inhibition is -1.2% (inactive) in assay [1], 14.7% (inactive) in assay [3], -78.1% (inactive) in assay [7] and -182% (inactive) in assay [8]. In addition, in assay [2], the inhibition of aggregation is 19.1% (inactive). The nuclei count in assay [2] stood at 83.6%; in assay [3], 78%. Besides, the fluorescence slope in assay [4] is -0.589 (inactive); in assay [6], 0.00613 (inactive). The NADPH fluorescence slope in assay [5] is 6.4e-05 (inactive).

For `Cc1nc(C)c(C(=O)OCC(=O)N2CCN(c3ccccc3)CC2)s1`, in assay [1], the cell count is 700. For the same molecule, the inhibition in assay [1] is -4.8% (inactive); in assay [3], -18.7% (inactive); in assay [7], 16.8% (inactive); in assay [8], 5.6% (inactive). Further, the inhibition of aggregation in assay [2] was -3.6% (inactive). Moreover, the values for the nuclei count in assay [2] and in assay [3] were 99.4% and 102%, respectively. For the same molecule, the fluorescence slope in assay [4] is -0.567 (inactive); in assay [6], 0.00679 (inactive). In assay [5], the NADPH fluorescence slope is -2e-05 (inactive).

For the molecule `Cc1nc2c3cnn(-c4ccccc4)c3ncn2n1`, in assay [1], the cell count was found to be 470. Further, the inhibition in assay [1] is 1.7% (inactive); in assay [3] it was -62.2% (inactive); in assay [7] it was -1.03% (inactive); in assay [8], -18.2% (inactive). Further, the inhibition of aggregation in assay [2] is -9.9% (inactive). In addition, the nuclei count was 105% in assay [2] and 108% in assay [3]. The fluorescence slope in assay [4] was -0.406 (inactive); in assay [6], 0.00848 (inactive). Moreover, the NADPH fluorescence slope in assay [5] was 8.7e-05 (inactive).

As to `Cc1[nH]c2ccccc2c(=O)c1CN(C)Cc1ccccc1`, the cell count in assay [1] is 270. The inhibition in assay [1] was 2.9% (inactive); in assay [3], -124% (inactive); in assay [7], -21% (inactive); in assay [8], -31.5% (inactive). Moreover, the inhibition of aggregation in assay [2] was 13.3% (inactive). Moreover, the nuclei count in assay [2] came to 97.7%; in assay [3], 117%. Also, the fluorescence slope in assay [4] is -0.58 (inactive); in assay [6], 0.00538 (inactive). In addition, the NADPH fluorescence slope in assay [5] was 2e-05 (inactive).
